According to ChEMBL document CHEMBL1148460, “Interaction of cycloSal-pronucleotides with cholinesterases from different origins. A structure-activity relationship” (J Med Chem, 2004):

Experiments:
Vero = assay: Anti-HSV-1 activity tested in Vero cells; assay type: functional, cell-based; settings: Chlorocebus sabaeus
Cholinesterase = Cholinesterase (Homo sapiens, UniProt P06276); assay: Inhibitory activity towards human butyrylcholinesterase
Procedure, shortened: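 Modified Rappaport assay following acetylcholine chloride hydrolysis to acetic acid, with m-nitrophenol indicator in phosphate buffer at pH 7.8 and NaCl. The compound is added in DMSO, and the reaction is started with serum (human, mouse or calf). A420 is read at 25 °C at 0 and 5 min. Final inhibitor is 0.1, 0.5, 1, 5, 10, 30 and 50 µM. IC50 is interpolated from ΔE plots in the pseudolinear region.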

Acetylcholinesterase = Acetylcholinesterase (Electrophorus electricus, UniProt O42275); assay: Inhibitory activity towards Electrophorus electricus acetylcholinesterase
Chain of Acetylcholinesterase (O42275 whole entry): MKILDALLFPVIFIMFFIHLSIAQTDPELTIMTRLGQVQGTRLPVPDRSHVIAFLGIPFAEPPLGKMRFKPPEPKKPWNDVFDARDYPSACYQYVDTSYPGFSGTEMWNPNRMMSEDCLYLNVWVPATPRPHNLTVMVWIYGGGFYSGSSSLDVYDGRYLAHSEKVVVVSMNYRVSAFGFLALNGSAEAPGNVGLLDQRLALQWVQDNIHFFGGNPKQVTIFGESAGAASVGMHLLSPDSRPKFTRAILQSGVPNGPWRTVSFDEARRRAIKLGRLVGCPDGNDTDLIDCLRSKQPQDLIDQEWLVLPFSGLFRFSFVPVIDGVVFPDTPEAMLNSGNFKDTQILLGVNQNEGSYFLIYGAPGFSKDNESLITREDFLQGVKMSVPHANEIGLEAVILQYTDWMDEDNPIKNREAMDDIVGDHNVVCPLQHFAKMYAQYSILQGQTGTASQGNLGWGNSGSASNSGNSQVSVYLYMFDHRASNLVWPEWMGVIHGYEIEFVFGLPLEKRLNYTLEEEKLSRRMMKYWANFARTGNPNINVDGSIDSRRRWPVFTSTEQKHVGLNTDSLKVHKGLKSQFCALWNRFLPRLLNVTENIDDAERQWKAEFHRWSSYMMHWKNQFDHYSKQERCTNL

Human gammaherpesvirus 4 = assay: Anti-EBV activity blocking EBV-DNA synthesis; assay type: functional, organism-based
CCRF-CEM [1] = assay: Anti-HIV-2 activity tested in human lymphocytic CEM cells; assay type: functional, cell-based
[2] = Half-life was determined; assay type: ADME; settings: human
CCRF-CEM [3] = assay: Anti-HIV-1 activity tested in human lymphocytic CEM cells; assay type: functional, cell-based
L1210 = assay: Antitumor activity tested in L1210 cells; assay type: functional, cell-based; settings: Mus musculus

Chain of Cholinesterase (P06276 whole entry): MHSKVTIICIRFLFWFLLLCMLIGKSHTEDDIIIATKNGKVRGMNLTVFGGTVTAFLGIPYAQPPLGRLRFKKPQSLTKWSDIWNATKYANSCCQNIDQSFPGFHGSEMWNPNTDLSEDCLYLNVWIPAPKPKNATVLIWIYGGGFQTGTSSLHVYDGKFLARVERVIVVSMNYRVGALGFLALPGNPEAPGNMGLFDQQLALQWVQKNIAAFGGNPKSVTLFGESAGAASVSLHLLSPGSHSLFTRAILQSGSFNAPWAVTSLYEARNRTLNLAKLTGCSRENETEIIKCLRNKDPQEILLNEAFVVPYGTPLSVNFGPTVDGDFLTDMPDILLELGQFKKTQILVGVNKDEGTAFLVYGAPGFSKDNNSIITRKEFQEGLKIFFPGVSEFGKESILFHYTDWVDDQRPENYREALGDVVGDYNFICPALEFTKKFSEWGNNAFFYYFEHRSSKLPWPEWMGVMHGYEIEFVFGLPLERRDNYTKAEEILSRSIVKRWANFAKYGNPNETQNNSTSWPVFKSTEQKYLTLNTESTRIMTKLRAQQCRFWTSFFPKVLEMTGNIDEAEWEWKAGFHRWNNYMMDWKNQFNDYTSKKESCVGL

Cc1cccc2c1OP(=O)(OC[C@H](CO)OCn1cnc3c(O)nc(N)nc31)OC2 (stereo not given in full)
EC50 (Vero): 3.3 µM | IC50 (Cholinesterase): > 50 µM | IC50 (Acetylcholinesterase): > 50 µM

Cc1cccc2c1OP(=O)(OC[C@H]1O[C@@H](N3CC(/C=C/Br)C(=O)NC3=O)C[C@@H]1O)OC2 (stereo not given in full)
IC50 (Cholinesterase): > 50 µM | IC50 (Acetylcholinesterase): > 50 µM | EC50 (Human gammaherpesvirus 4): 4.1 µM

Cc1cccc2c1OP(=O)(OCC(CO)CCn1cnc3c(O)nc(N)nc31)OC2 (stereo not given)
EC50 (Vero): 17.7 µM | IC50 (Cholinesterase): > 50 µM | IC50 (Acetylcholinesterase): > 50 µM

Cc1cn(C2C=CC(COP3(=O)OCc4cccc(CCC(=O)OC(C)(C)C)c4O3)O2)c(=O)[nH]c1=O (stereo not given)
IC50 (Cholinesterase): 3.4 µM | IC50 (Acetylcholinesterase): > 50 µM | EC50 (CCRF-CEM [1]): 0.33 µM

Cc1cccc2c1O[P@@](=O)(OC[C@@H](CO)OCn1cnc3c(O)nc(N)nc31)OC2
IC50 (Cholinesterase): > 50 µM | IC50 (Acetylcholinesterase): > 50 µM | EC50 (Human gammaherpesvirus 4): 3.29 µM

Cc1cccc2c1OP(=O)(OCCOCn1cnc3c(O)nc(N)nc31)OC2 (stereo not given)
EC50 (Vero): 0.15 µM | IC50 (Cholinesterase): > 50 µM | IC50 (Acetylcholinesterase): > 50 µM

Cc1cn(C2C=CC(COP3(=O)OCc4c(F)c(C(C)(C)C)cc(C(C)(C)C)c4O3)O2)c(=O)[nH]c1=O (stereo not given)
IC50 (Cholinesterase): 48 µM | IC50 (Acetylcholinesterase): > 50 µM | half-life [2]: 6.2 h | EC50 (CCRF-CEM [3]): 0.16 µM

Cc1cccc2c1O[P@](=O)(OC[C@H]1OC(n3cc(F)c(=O)[nH]c3=O)C[C@@H]1O)OC2 (single isomer, unassigned)
EC50 (L1210): 0.044 µM | IC50 (Cholinesterase): > 50 µM | IC50 (Acetylcholinesterase): > 50 µM
